Assay [1] has as its system Mycobacterium tuberculosis. Nature of the assay: Antimycobacterial activity against Mycobacterium tuberculosis H37Ra. Type of assay: functional. Summed up: (§1)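 Colorimetric broth microdilution against M. tuberculosis H37Ra (ATCC 25177) and M. avium NJ 211. Initial screen at 1.28 and 12.8 μg/mL. Activity was confirmed with […] dilutions at 16, 8 and 4 μg/mL to set the MIC.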

Assay [2] deals with Mycobacterium avium. Nature of the assay: Antimycobacterial activity against Mycobacterium avium at 12.8 ug/mL. The format is functional, organism-based. An outline of the steps:
as §1

The target in assay [3] is T1, Probable arabinosyltransferase A (Mycobacterium tuberculosis) (UniProt P9WNL9).
T1 sequence (whole entry): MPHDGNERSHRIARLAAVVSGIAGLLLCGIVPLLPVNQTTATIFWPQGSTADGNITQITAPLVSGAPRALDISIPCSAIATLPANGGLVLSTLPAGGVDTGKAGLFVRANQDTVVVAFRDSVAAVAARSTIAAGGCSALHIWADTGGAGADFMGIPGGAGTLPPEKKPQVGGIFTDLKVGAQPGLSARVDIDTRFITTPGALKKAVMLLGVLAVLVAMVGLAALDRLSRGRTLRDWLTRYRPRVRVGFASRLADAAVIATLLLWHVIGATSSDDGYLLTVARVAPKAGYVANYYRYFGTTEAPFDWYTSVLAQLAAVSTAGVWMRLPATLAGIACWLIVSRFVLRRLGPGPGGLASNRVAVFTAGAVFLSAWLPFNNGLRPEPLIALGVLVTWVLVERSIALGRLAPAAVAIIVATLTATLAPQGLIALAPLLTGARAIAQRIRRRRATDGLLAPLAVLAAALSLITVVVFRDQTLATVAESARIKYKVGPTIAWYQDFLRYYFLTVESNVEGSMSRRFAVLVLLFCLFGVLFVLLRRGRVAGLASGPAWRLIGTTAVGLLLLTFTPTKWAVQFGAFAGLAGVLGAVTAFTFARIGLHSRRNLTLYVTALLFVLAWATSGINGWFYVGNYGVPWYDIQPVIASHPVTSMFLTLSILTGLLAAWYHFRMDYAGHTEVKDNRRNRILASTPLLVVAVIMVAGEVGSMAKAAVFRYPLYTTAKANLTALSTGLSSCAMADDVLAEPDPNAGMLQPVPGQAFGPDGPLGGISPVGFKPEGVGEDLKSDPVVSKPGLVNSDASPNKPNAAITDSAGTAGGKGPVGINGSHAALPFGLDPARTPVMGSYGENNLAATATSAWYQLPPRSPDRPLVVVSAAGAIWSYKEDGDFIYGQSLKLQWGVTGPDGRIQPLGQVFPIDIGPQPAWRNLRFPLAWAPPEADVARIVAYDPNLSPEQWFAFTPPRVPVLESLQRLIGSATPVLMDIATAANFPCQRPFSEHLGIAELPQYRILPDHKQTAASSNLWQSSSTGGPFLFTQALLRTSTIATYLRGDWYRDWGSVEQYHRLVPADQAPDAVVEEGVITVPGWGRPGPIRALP
Description: Inhibition of Mycobacterium smegmatis arabinosyl transferase assessed as [14C]arabinofuranose incorporation at 3.6 mM. Particulars: Mycolicibacterium smegmatis. An outline of the steps: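 Cell-free competition arabinosyltransferase acceptor assay with membranes and [14C]DPA as glycosyl donor. The read-out is inhibition of [14C]Araf incorporation into the α(1→5)-linked 1-O-octyl arabinofuranosyl disaccharide acceptor at 0.4 mM. Test compounds were run at 3.6 mM, and IC50 values were also derived.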

Assay [4] concerns Mycobacterium avium. Nature of the assay: Antimycobacterial activity against Mycobacterium avium. Type of assay: functional. Summed up:
as §1

≈ marks a conversion by molar mass, not a printed value. Calls of active or inactive are those of the source. No cut-off for these calls is given here.

The compound `CC[C@@H](CO)NCCN[C@@H](CC)CO` [ETHAMBUTOL] gave an MIC in assay [1] of 2 µg/mL (≈ 9.79 µM).

Consider `CC(C)(C)[Si](C)(C)O[C@H]1[C@H](O[Si](C)(C)C(C)(C)C)[C@@H](CO[C@H]2O[C@H](CN=[N+]=[N-])[C@@H](O)[C@@H]2O)O[C@@H]1CN=[N+]=[N-]`, for which, in assay [1], it took 16 µg/mL (≈ 27.8 µM) to inhibit growth (MIC). Also, in the assay with Mycobacterium avium [2], the result was inactive.

In the case of `O[C@H]1[C@H](O)[C@@H](CN(CC2CCCCC2)CC2CCCCC2)O[C@@H]1CC[C@H]1O[C@H](CN(CC2CCCCC2)CC2CCCCC2)[C@@H](O)[C@@H]1O`, in assay [3], the outcome was Active. The MIC (in assay [1]; against Mycobacterium avium [4]) was 16 µg/mL (≈ 23.6 µM) each time.

For `O[C@@H]1[C@@H](OC[C@H]2O[C@H](CN(CC3CCCCC3)CC3CCCCC3)[C@@H](O)[C@@H]2O)O[C@H](CN(CC2CCCCC2)CC2CCCCC2)[C@H]1O`, the outcome in assay [3] was Active. The MIC in assay [1] was 8 µg/mL (≈ 11.8 µM); in the assay on Mycobacterium avium [4] it was 16 µg/mL (≈ 23.6 µM).

The compound `CC(C)(C)[Si](C)(C)O[C@H]1[C@H](O[Si](C)(C)C(C)(C)C)[C@@H](CN(CC2CCCCC2)CC2CCCCC2)O[C@@H]1CO[C@H]1O[C@H](CN(CC2CCCCC2)CC2CCCCC2)[C@@H](O)[C@@H]1O` displayed an MIC in assay [1] above 12.8 µg/mL. The result with Mycobacterium avium [2] was inactive.

As to `O[C@H]1[C@H](O)[C@@H](CN(CC2CCCCC2)CC2CCCCC2)O[C@@H]1/C=C/[C@H]1O[C@H](CN(CC2CCCCC2)CC2CCCCC2)[C@@H](O)[C@@H]1O`, the outcome in assay [3] was Active. For the same compound, the MIC (in assay [1]; with Mycobacterium avium [4]) was 8 µg/mL (≈ 11.9 µM) each time.

The values are drawn from ChEMBL document CHEMBL1149558, “Synthesis of symmetrical C- and pseudo-symmetrical O-linked disaccharide analogs for arabinosyltransferase inhibitory activity in Mycobacterium tuberculosis” (Bioorg Med Chem Lett, 2007).
